The values below come from paper PMC3631442 (ACS chemical biology, 2013).

No end group written: not given here. *: point of attachment. Biotin = O=C1N[C@H]2[C@H](CS[C@H]2CCCCC(=O)*)N1; PEG4 = NCCOCCOCCOCCOCCC(=O)O Bounds are passed on as bounds.

Assay [1] concerns the target Mcl-1 (Homo sapiens, UniProt Q07820). Put plainly: Fluorescence polarization competition with fluoresceinated Bim BH3. The class given is binding. For orientation: In fluorescence polarisation assays a small probe gives low polarisation when free and higher when bound to something large.
The target in assay [2] is T1, Bcl-w (Homo sapiens, UniProt Q92843).
T1 sequence (Q92843 1-193): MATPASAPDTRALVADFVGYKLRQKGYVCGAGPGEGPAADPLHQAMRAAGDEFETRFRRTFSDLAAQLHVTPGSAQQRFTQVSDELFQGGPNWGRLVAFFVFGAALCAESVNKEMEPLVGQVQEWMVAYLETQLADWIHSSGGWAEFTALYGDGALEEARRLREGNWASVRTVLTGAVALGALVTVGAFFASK
Described as above. The class given is binding.

The target in assay [3] is T2, Bfl-1 (Homo sapiens, UniProt Q16548).
T2 sequence (Q16548 1-151 limits assumed): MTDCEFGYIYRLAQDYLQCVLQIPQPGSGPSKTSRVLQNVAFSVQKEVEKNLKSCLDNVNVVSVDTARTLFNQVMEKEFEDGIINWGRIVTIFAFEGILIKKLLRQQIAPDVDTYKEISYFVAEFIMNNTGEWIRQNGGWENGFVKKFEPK
Put plainly: Bio-layer interferometry. Type of assay: binding. The procedure, abridged:
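Biotinylated 23-residue test peptide (free N-terminus, amidated C-terminus), at 0.1 mg/ml, loaded on streptavidin biosensors to ~0.42 response units. Protein at 2–3 concentrations (30–250 nM) associated for 10 min, then dissociated for 60 min in 20 mM phosphate, 50 mM NaCl, 0.1% BSA, pH 7.5. Off-rate upper bound taken from signal fluctuation over 1000 s. Association phase fit for kon and Rmax.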
(In general: In BLI a coated tip is dipped into the sample, and binding shifts an interference pattern.)

Assay [4] deals with 18-residue fluoresceinated Bim BH3 peptide (human). Put plainly: fluorescence polarisation.
In assay [5] the target is Bcl-2 (Homo sapiens, UniProt P10415). As to the kind of experiment: Fluorescence polarization competition with fluoresceinated Bim BH3. The class given is binding.
Assay [6] has as its target T2, Bfl-1. The description is as above. The class given is binding.
Assay [7] deals with Bcl-xL (Homo sapiens, UniProt Q07817). The assay is described as above. Type of assay: binding.
The target in assay [8] is Bcl-w (UniProt Q92843). Put plainly: fluorescence polarisation.
Assay [9] addresses T3, Bfl-1.
T3 sequence (Q16548 whole entry, species assumed, looked up): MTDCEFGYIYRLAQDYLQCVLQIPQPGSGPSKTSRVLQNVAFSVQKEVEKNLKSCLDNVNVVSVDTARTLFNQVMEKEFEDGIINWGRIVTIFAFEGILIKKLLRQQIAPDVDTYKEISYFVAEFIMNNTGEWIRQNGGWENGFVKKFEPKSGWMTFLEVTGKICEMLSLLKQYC
As to the kind of experiment: fluorescence polarisation.

For assay [10], the target named is Bid BH3 BH3 (Homo sapiens) (UniProt P55957). Conditions: cited from earlier work.
Assay [11] deals with Puma BH3 BH3 (Homo sapiens) (UniProt Q9BXH1). Conditions: cited from earlier work.
Assay [12] has as its target T4, Bcl-xL (UniProt Q07817-1 1-233). Put plainly: fluorescence polarisation.
Assay [13] addresses T5, Mcl-1 (UniProt Q07820 1-350). Put plainly: fluorescence polarisation.
Assay [14] concerns the target T6, Bcl-w (UniProt Q92843 1-193). Put plainly: fluorescence polarisation.
In assay [15] the target is T7, Bcl-2 (UniProt P10415 1-239). Put plainly: fluorescence polarisation.
The target of assay [16] is T3, Bfl-1. Put plainly: fluorescence polarisation. This is another data set of the same source.
The target in assay [17] is T6, Bcl-w. Put plainly: fluorescence polarisation. This is another data set of the same source.
Assay [18] deals with T7, Bcl-2. As to the kind of experiment: fluorescence polarisation. This is another data set of the same source.
Assay [19] addresses T4, Bcl-xL. As to the kind of experiment: BLI.
In assay [20] the target is T5, Mcl-1. As to the kind of experiment: BLI.

T4 sequence (Q07817 whole entry): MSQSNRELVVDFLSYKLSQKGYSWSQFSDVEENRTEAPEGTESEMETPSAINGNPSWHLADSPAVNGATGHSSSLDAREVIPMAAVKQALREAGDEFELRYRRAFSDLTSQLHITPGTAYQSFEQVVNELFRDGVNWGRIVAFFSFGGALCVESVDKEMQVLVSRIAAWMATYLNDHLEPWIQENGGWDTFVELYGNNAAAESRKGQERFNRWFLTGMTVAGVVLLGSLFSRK
T7 sequence (P10415 whole entry): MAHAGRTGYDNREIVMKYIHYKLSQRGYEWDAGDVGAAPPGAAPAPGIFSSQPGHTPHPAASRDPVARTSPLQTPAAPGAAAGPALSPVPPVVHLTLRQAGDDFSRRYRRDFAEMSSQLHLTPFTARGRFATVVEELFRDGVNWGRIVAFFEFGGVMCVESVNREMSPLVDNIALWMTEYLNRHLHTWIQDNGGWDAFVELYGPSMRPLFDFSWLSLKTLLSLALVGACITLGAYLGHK
Chain of Mcl-1 (Homo sapiens, UniProt Q07820) (Q07820 whole entry): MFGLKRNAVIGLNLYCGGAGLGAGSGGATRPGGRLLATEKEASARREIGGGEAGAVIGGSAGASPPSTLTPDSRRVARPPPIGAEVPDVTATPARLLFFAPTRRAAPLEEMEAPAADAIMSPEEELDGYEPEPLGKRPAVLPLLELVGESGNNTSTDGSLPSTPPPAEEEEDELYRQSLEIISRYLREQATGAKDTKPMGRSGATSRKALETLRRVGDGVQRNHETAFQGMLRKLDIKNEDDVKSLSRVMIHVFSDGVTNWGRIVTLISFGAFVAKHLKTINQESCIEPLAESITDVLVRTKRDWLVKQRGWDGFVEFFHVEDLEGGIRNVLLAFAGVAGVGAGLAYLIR
T5 sequence (Q07820 whole entry): as above
Chain of Bcl-xL (Homo sapiens, UniProt Q07817) (Q07817 whole entry): as the sequence (Q07817 whole entry) above
Chain of Bcl-2 (Homo sapiens, UniProt P10415) (P10415 whole entry): as the sequence (P10415 whole entry) above
Chain of Puma BH3 BH3 (Homo sapiens) (Q9BXH1 130-155): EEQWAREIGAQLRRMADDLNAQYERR
Chain of Bid BH3 BH3 (Homo sapiens) (P55957 79-104): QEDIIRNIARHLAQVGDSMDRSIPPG

As usually defined, the Ki is a measure of affinity in units of concentration, obtained from inhibition or displacement. Read a high Ki as a looser hold on the target. What is called Kd is the concentration at which binding is half-saturated. In general, koff refers to a measure of how fast the partners let go of each other. For Ac-RPEIWIAQELRRAGDVLNAYYAR-NH2 [FA1], the Ki in [1] came to 1 ± 0.1 nM; in [2], 2 ± 1 nM. In addition, the Kd in assay [3] was not above 0.3 nM. Further, the off-rate (koff) in [3] (pH 7.5, read-out: upper limit on koff, dissociation of Bfl-1 from surface-bound peptide) is not above 1.5e-05 s⁻¹.

The molecule Bfl-1 (domain or fragment) displayed a Kd in [4] of 4 nM.

Ac-RPEIWIAQGLRRIGDTWNAYYAR-NH2 [FW1]: the Ki in assay [5] and in assay [7] was 20 to 30 nM in each case. Also, the “fold lower Ki for Bfl-1 compared to Bcl-w” value in [6] (from competition FP Ki values) was ~ 37 fold.

For Bim_D3fK with E3gV (peptide), in [8], the fold weakening of binding against Bim D3fK turned out to be 2.5 fold. For the same molecule, in assay [9], the fold increase in binding against Bim D3fK is 2 fold.

Consider RPEIWMAQVLRRFGDLLNAYYAR [FD2], for which the Ki in assay [1] turned out to be 1 ± 0.1 nM; in assay [6] it was 3.8 ± 0.7 nM. For the same molecule, the “specificity for Bfl-1 over Bcl-xL, Bcl-2 and Bcl-w” value in assay [6] (from competition FP Ki values) was 4-60 fold.

As to Bfl-1 (from UniProt Q16548), the Kd in assay [10] and in assay [11] was 50 nM each time.

As to Ac-RPEIWLAQYLRRLGDQINAYYAR-NH2 [FD1], affinity in assay [6] was put at a Ki of 0.7 ± 0.2 nM.

B1: FW1 (unlabeled, 23 residues) (peptide)
peptide: Ac-RPEIWIAQGLRRIGDTWNAYYAR-NH2
As to B1, the Ki in assay [12] came to 20 nM; in [13], 0.2 nM; in assay [14], 298 nM; in assay [15], 31 nM.

B2: FD1 (peptide)
peptide: Ac-RPEIWLAQYLRRLGDQINAYYAR-NH2
Take B2: the Ki was found to be 0.7 nM in assay [16]; 5 nM in assay [12]; 0.1 nM in assay [13]; 12 nM in [14]; 7 nM in assay [15].

B3: FD2 (peptide)
peptide: H-RPEIWMAQVLRRFGDLLNAYYAR-OH
For the molecule B3, the Ki in assay [16] was determined as 3.8 nM; in [12], 18 nM; in [14] it was 104 nM; in [15] it was 223 nM.

B4: FA1 (unlabeled, 23 residues) (peptide)
peptide: Ac-RPEIWIAQELRRAGDVLNAYYAR-NH2
As to B4, the figures for the Ki in assay [12] and in [15] were 8 nM and 313 nM, respectively.

B5: 18-residue fluoresceinated Bim BH3 peptide (peptide)
peptide: Ac-IWIAQELRRIGDEFNAYY-NH2
modifications: also: fluoresceinated, site not given here
As for B5, the values for the Kd in assay [17] and in assay [18] were 15 nM and 5 nM, respectively.

B6: Biotinylated FA1 (peptide)
peptide: {Biotin-PEG4}-RPEIWIAQELRRAGDVLNAYYAR-NH2
SMILES: CC[C@H](C)[C@H](NC(=O)[C@H](Cc1c[nH]c2ccccc12)NC(=O)[C@@H](NC(=O)[C@H](CCC(=O)O)NC(=O)[C@@H]1CCCN1C(=O)[C@H](CCCNC(=N)N)NC(=O)CCOCCOCCOCCOCCNC(=O)CCCC[C@@H]1SC[C@@H]2NC(=O)N[C@@H]21)[C@@H](C)CC)C(=O)N[C@@H](C)C(=O)N[C@@H](CCC(N)=O)C(=O)N[C@@H](CCC(=O)O)C(=O)N[C@@H](CC(C)C)C(=O)N[C@@H](CCCNC(=N)N)C(=O)N[C@@H](CCCNC(=N)N)C(=O)N[C@@H](C)C(=O)NCC(=O)N[C@@H](CC(=O)O)C(=O)N[C@H](C(=O)N[C@@H](CC(C)C)C(=O)N[C@@H](CC(N)=O)C(=O)N[C@@H](C)C(=O)N[C@@H](Cc1ccc(O)cc1)C(=O)N[C@@H](Cc1ccc(O)cc1)C(=O)N[C@@H](C)C(=O)N[C@@H](CCCNC(=N)N)C(N)=O)C(C)C
B6: the Kd in assay [19] was approximately 33 nM; in assay [20], approximately 6 nM.
